{
  "source": "ChEMBL document CHEMBL1795214",
  "about": "“Discovery of novel xanthone derivatives as xanthine oxidase inhibitors” (Bioorg Med Chem Lett, 2011)",
  "data": [
    {"target": "T1, Xanthine dehydrogenase/oxidase (Bos taurus, UniProt P80457)", "T1 sequence (P80457 whole entry)": "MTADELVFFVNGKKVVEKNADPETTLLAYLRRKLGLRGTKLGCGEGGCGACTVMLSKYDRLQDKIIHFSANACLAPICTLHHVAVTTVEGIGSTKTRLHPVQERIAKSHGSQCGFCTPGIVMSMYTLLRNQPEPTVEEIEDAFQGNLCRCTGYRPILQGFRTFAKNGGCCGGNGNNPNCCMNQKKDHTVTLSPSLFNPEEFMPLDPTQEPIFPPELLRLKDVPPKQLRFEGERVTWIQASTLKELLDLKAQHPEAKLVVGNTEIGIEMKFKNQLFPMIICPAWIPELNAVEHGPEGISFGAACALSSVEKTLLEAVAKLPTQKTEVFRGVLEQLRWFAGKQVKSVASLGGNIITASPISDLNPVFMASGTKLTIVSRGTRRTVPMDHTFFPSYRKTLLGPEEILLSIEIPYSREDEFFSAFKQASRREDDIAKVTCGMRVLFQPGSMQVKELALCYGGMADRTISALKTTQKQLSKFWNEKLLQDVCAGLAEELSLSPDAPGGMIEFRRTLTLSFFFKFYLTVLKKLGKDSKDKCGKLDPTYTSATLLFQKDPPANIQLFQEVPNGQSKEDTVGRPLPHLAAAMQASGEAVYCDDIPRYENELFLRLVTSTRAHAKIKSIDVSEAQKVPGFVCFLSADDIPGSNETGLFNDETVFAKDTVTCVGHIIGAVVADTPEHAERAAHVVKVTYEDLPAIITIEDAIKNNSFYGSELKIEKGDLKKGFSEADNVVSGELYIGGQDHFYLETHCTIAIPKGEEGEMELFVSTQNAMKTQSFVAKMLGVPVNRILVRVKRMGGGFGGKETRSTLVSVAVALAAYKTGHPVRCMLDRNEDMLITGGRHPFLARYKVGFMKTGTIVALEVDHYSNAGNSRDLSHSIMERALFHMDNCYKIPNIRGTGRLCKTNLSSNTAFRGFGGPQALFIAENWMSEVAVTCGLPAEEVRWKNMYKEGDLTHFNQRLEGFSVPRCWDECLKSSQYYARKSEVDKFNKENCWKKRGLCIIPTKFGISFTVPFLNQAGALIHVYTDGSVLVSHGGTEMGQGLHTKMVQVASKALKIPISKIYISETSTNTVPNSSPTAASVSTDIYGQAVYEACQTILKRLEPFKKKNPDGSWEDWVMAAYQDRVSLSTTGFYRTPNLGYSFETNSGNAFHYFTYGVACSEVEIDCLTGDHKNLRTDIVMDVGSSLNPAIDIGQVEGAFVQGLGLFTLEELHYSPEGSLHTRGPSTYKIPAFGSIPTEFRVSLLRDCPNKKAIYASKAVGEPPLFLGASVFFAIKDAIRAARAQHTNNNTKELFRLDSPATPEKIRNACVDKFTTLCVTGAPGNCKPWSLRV", "experiment": "Inhibition of bovine Xanthine oxidase assessed as reduction in uric acid level by spectrophotometry", "details": "not given", "units": {"IC50": "µM"}, "values": [
      {"compound": "Cc1ccccc1COc1cc(O)cc2oc3cc(O)c(O)cc3c(=O)c12", "IC50": 7.08},
      {"compound": "Cc1cccc(COc2cc(O)cc3oc4cc(O)c(O)cc4c(=O)c23)c1", "IC50": 13.6},
      {"compound": "Cc1ccc(COc2cc(O)cc3oc4cc(O)c(O)cc4c(=O)c23)cc1", "IC50": 5.73},
      {"compound": "O=c1c2cc(O)c(O)cc2oc2cc(O)cc(OCc3ccccc3Cl)c12", "IC50": 6.41},
      {"compound": "O=c1c2cc(O)c(O)cc2oc2cc(O)cc(OCc3ccc(Cl)cc3)c12", "IC50": 4.7},
      {"compound": "O=c1c2cc(O)c(O)cc2oc2cc(O)cc(OCc3ccc(Br)cc3)c12", "IC50": 20.1},
      {"compound": "N#Cc1ccc(COc2cc(O)cc3oc4cc(O)c(O)cc4c(=O)c23)cc1", "IC50": 4.67}
    ]},
    {"target": "T1, Xanthine dehydrogenase/oxidase", "experiment": "Inhibition of bovine Xanthine oxidase assessed as reduction in uric acid level at 10 ug/ml by spectrophotometry", "details": "cattle", "in_short": "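Single-concentration screen at 10 μg/mL. XO activity was followed spectrophotometrically as uric acid formation at 293 nm and reported as percent inhibition. Below 60% inhibition at this concentration was recorded as not active.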", "units": {"inhibition at 10 µg/mL": "%"}, "values": [
      {"compound": "O=c1c2cc(O)c(O)cc2oc2cc(O)cc(OCc3ccccc3F)c12", "inhibition at 10 µg/mL": "< 60"},
      {"compound": "O=c1c2cc(O)c(O)cc2oc2cc(O)cc(OCc3cccc(F)c3)c12", "inhibition at 10 µg/mL": "< 60"},
      {"compound": "O=c1c2cc(O)c(O)cc2oc2cc(O)cc(OCc3ccc(F)cc3)c12", "inhibition at 10 µg/mL": "< 60"},
      {"compound": "O=c1c2cc(O)c(O)cc2oc2cc(O)cc(OCc3cccc(Cl)c3)c12", "inhibition at 10 µg/mL": "< 60"},
      {"compound": "O=c1c2cc(O)c(O)cc2oc2cc(O)cc(OCc3ccccc3Br)c12", "inhibition at 10 µg/mL": "< 60"},
      {"compound": "O=c1c2cc(O)c(O)cc2oc2cc(O)cc(OCc3cccc(Br)c3)c12", "inhibition at 10 µg/mL": "< 60"},
      {"compound": "O=c1c2cc(O)c(O)cc2oc2cc(O)cc(OCc3ccccc3[N+](=O)[O-])c12", "inhibition at 10 µg/mL": "< 60"},
      {"compound": "O=c1c2cc(O)c(O)cc2oc2cc(O)cc(OCc3cccc([N+](=O)[O-])c3)c12", "inhibition at 10 µg/mL": "< 60"},
      {"compound": "O=c1c2cc(O)c(O)cc2oc2cc(O)cc(OCc3ccc([N+](=O)[O-])cc3)c12", "inhibition at 10 µg/mL": "< 60"},
      {"compound": "N#Cc1ccccc1COc1cc(O)cc2oc3cc(O)c(O)cc3c(=O)c12", "inhibition at 10 µg/mL": "< 60"},
      {"compound": "N#Cc1cccc(COc2cc(O)cc3oc4cc(O)c(O)cc4c(=O)c23)c1", "inhibition at 10 µg/mL": "< 60"},
      {"compound": "O=c1c2cc(O)c(O)cc2oc2cc(O)cc(OCc3ccc(Cl)cc3Cl)c12", "inhibition at 10 µg/mL": "< 60"},
      {"compound": "O=c1c2cc(O)c(O)cc2oc2cc(O)cc(OCc3c(Cl)cccc3Cl)c12", "inhibition at 10 µg/mL": "< 60"}
    ]}
  ]
}
